# Assay outcomes: PubChem BioAssay, Broad Institute
# An excerpt weighted towards active compounds, which were near 2.2% of everything screened.
# FGF22 binding: binders of human FGF22 protein, primary screen, FGF22 synaptogenesis inhibitor project, biophysical, thermal shift, single point; activity (Tm shift, normalised), % at 9.99 µM; recombinant FGF22 thermal shift, SYPRO orange fluorescence; percent of sucrose octasulfate shift, DMSO zero; 340,000 tested, 1.5% active;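 active = mean Tm shift, scaled 0 neutral to 100 positive control, at about 1.3% or above, every replicate too, limit read from the data; inconclusive = no clear call, values can overlap the other calls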
# Target sequence (Q9HCT0 whole entry, looked up): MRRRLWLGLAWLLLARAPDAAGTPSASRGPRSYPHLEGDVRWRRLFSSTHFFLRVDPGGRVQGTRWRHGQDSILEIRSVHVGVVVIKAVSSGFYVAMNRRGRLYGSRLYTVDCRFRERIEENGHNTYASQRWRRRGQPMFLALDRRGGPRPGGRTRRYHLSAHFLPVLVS
# S100A4 MyoIIA: inhibitors of S100A4-myosin IIA peptide binding, primary screen, biochemical, fluorescence polarization, TAMRA-MyoIIA peptide. inhibition, % at 10.7 µM. 360,000 tested, 0.14% active. Protein S100-A4 (Homo sapiens), P26447;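 active = mean inhibition of at least 70% across replicates, with every replicate also reaching that level; inconclusive = mean inhibition reaches 70% but some replicates fall short; inactive = mean inhibition below 70%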
# Target sequence (P26447 whole entry, looked up): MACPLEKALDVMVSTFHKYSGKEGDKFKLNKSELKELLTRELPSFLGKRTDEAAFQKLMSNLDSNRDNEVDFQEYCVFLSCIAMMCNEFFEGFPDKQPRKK
#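 Assay system: human S100A4 monomer with TAMRA-labelled myosin IIA peptide / Buffer or medium: Calcium-containing HEPES buffer, pH 7.2 / Reagent: TAMRA-labelled myosin IIA heavy-chain peptide probe, 5 nM / Compound: one dose per compound / Timing: polarization read 5 min after assay mix addition, stable 5–60 min / Benchmarks: neutral control DMSO, positive control TFP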
# dFosB act: activators of delta FosB homodimer, primary screen, biochemical, fluorescence polarization, TAMRA-CDK5 oligo, single point | Protein FosB (Mus musculus), P13346 | purified delta FosB; percent of positive-control signal above neutral wells | activation, % at 25 µM | 340,000 tested, 0.99% active | AID 493131, 2011;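 active = mean activation above about 17%, with every replicate also reaching it, limit read from the data, passing the limit was not always enough; inconclusive = only one of the two conditions met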
# F508del corr: F508del CFTR correction, initial screen, CFBE line, single point | CFBE cells, YFP halide quenching; stimulated with forskolin plus potentiator P3; % fluorescence drop versus neutral controls | activity (quench increase), % at 7.58 µM | 350,000 tested, 0.36% active | AID 720511, 2013;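 active = mean added fluorescence quench of at least 8% versus neutral control, with both replicates also reaching 8%; inconclusive = only one of the mean or replicate conditions met; inactive = mean below 8% and not both replicates reaching 8%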;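 note: cells transiently co-express mutant CFTR-F508del with the halide-sensitive YFP; corrector assay measuring rescue of mutant channel to the surface after 24 h compound exposure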
# * marks the source's active call; other numbers are inactive results; u = inconclusive; x = no result shown; + = active, no number.
SMILES,FGF22 binding,S100A4 MyoIIA,dFosB act,F508del corr
O=C1NC(=O)N(c2ccccc2)C(=O)/C1=C/C=C/c1ccco1,0,-9,-13,-3
C=Cc1cc(OC)c2c(c1)c(=O)oc1c2cc(OC)c2c(O)ccc(C3OC(C)C(O)C(C)(O)C3O)c21 (centres undefined),0,12,-33,18*
CCOC(=O)C1(c2ccccc2)CCN(CCC(=O)Nc2cccc(Br)c2)CC1,0,-1,18*,0
O=C(Cc1ccccc1)N1C[C@H]2[C@@H](c3ccccc31)[C@H](CO)N2Cc1ccccc1,0,-6,x,2
c1cc(-c2ccc(C3[C@H]4CNC[C@@H]3N4CC3CC3)cc2)ccn1 (some centres undefined),x,4,x,1
O=C(Cc1cccnc1)N1CCCCN2[C@H](CO)[C@@H](c3ccc(C#CC4CC4)cc3)[C@H]2C1,0,0,x,-4
C[C@]12CC[C@H](OS(=O)(=O)O)CC1=CC[C@@H]1[C@@H]2CC[C@]2(C)C(=O)CC[C@@H]12,0,-1,-5,3
C=CCC1([C@@H](C)CCC)C(=O)NC(=O)NC1=O,0,-3,-4,-1
Cc1nc(C)c(C(=O)NN=Cc2ccc(N(CCCl)CCCl)cc2)s1,0,1,-10,8.7*
O=C1NC(=O)C(=Cc2ccc(-c3ccc(F)cc3O)o2)C(=O)N1,43*,-6,-1,0
CC=CC(C)=CC(C)C(=O)CC(O)CC1CC(=O)NC(=O)C1 (centres undefined),0,0,x,10*
OCCNc1c2c(nc3ccccc13)CCCC2,x,x,-7,x
C/C=C/c1ccc(C2[C@@H]3CN(C(=O)CN(C)C)C[C@H]2N3)cc1 (some centres undefined),x,-1,x,0
C[C@@H]1CN([C@@H](C)CO)C(=O)c2c(c3ccccc3n2C)-c2ccccc2CO[C@H]1CN(C)C(=O)Oc1ccccc1,x,7,x,-1
COC(=O)[C@H]1[C@H](CO)[C@H]2Cn3c(ccc(-c4ccncc4)c3=O)[C@@H]1N2CCc1ccccc1,0,8,x,x
CC1(O)CCC2C3CCC4=CC(=O)CCC4=C3C=CC21C (centres undefined),43*,12,7,-5
Cc1cc(C=O)c(C)n1C(C)C,43*,-2,-9,-2
O=c1[nH]c2ccccc2n1C1CCN(CCCC(c2ccc(F)cc2)c2ccc(F)cc2)CC1,0,-1,28*,2
COC1CC2C=C(C)C=CC=CC(=O)NC(c3ccccc3)CC=CCCC(O)CC(=O)C2=C1O (centres undefined),0,6,x,12*
CCOC(=O)[C@@H]1[C@@H]2NC(=O)N(C)[C@@]1(C)Oc1ccccc12,0,1,x,2
C/C(=N\N1CCCCCC1)c1c(O)n(-c2ccc(Cl)cc2)c(=O)[nH]c1=O,0,0,10,0
CNc1ccc2nc3ccccc3[n+](C)c2c1,0,+,-213,-3
Cc1ccc(-n2c(O)c(/C=N/N3CCCCC3c3cccnc3)c(=O)[nH]c2=S)cc1 (centres undefined),43*,-17,u,1
CCOc1cc2c(cc1OCC)-n1cccc1C(c1ccc(C(C)C)cc1)NC2 (centres undefined),0,2,24*,2
CCOC(=O)C1(c2ccccc2)CCN(CCC(=O)Nc2ccc(OC)cc2)CC1,0,-2,x,3
SMILES,FGF22 binding,S100A4 MyoIIA,dFosB act,F508del corr
CN(C)c1ccc(/C=C/C=C2/C(=O)NC(=O)N(c3ccccc3)C2=O)cc1,44*,-84,10,u
O=C1CC(N2CCC(n3c(=O)[nH]c4ccccc43)CC2)C(=O)N1c1ccc(F)cc1 (centres undefined),x,x,-6,x
O=C(Cc1cccnc1)N1CCCCN2[C@@H](CO)[C@@H](c3ccc(C#CC4CC4)cc3)[C@@H]2C1,0,5,x,4
CCCn1c(C)cc(C=O)c1C,0,-10,5,2
O=C1NC(=O)C(=Cc2c(Cl)cccc2Cl)C(=O)N1,0,3,-1,8.7*
COc1ccc(NC(c2ccccc2F)P(=O)(Oc2ccccc2)Oc2ccccc2)cc1 (centres undefined),44*,0,-21,1
CCCC(C)C1(CC)C(=O)NC(=O)N=C1N (centres undefined),44*,-2,1,1
O=C(COC(=O)c1cccc(O)c1)Nc1ccc(Cl)cc1C(=O)c1ccccc1,52*,-6,-4,-2
N=Cc1c(O)n(-c2ccc(C34CC5CC(CC(C5)C3)C4)cc2)c(=O)[nH]c1=O,x,x,46*,x
CC1(C)OC(c2ccccc2)=C/C(=C/C=C2C(=O)NC(=O)NC2=O)O1,0,7,4,14*
C/C(=N\N1CCCCCC1)c1c(O)n(-c2ccc(C)cc2)c(=O)[nH]c1=O,44*,-17,-3,-3
COc1ccc(NC(c2ccccc2)P(=O)(Oc2ccccc2)Oc2ccccc2)cc1 (centres undefined),0,-3,-11,2
O=C1NC(=O)C(=Cc2ccc(-c3ccc(Cl)cc3)o2)C(=O)N1,x,x,2,x
NS(=O)(=O)OC(CCc1ccccc1)C(Cl)(Cl)Cl (centres undefined),45*,30,-1,-1
CC(=O)Nc1ccc(OCCF)cc1,43*,0,-7,0
COc1ccccc1N1C(=O)NC(=O)/C(=C/c2ccc3c(c2)Cc2ccccc2-3)C1=O,43*,-21,-9,-5
C[n+]1c2ccccc2nc2ccc(NCCO)cc21,0,192*,-264,-4
CCOc1ccc(NC(=O)c2c(O)[nH]c(=O)[nH]c2=O)cc1,0,-2,-4,-2
O=C(c1cccnc1)N1Cc2ccccc2-n2nncc2C1,44*,0,x,-3
O=C1NC(=O)C(=Cc2ccco2)C(=O)N1,44*,9,-11,-3
COc1ccccc1CN1[C@H](CO)[C@H](c2ccccc2)C12CN(C(=O)Cc1ccccc1)C2,0,2,x,0
O=P(Oc1ccc(-c2ccccc2)cc1)(N1CC1)N1CC1,0,-3,-1,9.9*
CC12CCC3C(CC=C4CC5(CCC43C)OCCO5)C1CCC2=O (centres undefined),44*,-2,-5,2
Cc1ccccc1C(=O)N1Cc2ccccc2-n2nncc2C1,0,1,x,5
O=P(Oc1ccc(Cl)cc1)(N1CC1)N1CC1,x,-7,-10,-3
COC(=O)[C@@H]1[C@@H](CO)[C@@H]2Cn3c(ccc(/C=C/c4ccccc4)c3=O)[C@H]1N2C(=O)C1CC1,0,3,x,x
CCCN1[C@@H]2c3ccc(-c4ccc(F)cc4)c(=O)n3C[C@H]1[C@H](CO)[C@H]2C(=O)OC,0,22,x,2
